How the values were obtained:
[1] = Oral bioavailability in dog at 1.7 mg/kg by LC-MS/MS analysis; type: ADME, organism-based, Canis lupus familiaris; conditions: in vivo
Method in brief: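 Dogs given a 1.7 mg/kg oral dose as a solution in 30% HPBCD/70% water/KOH at pH = 10; plasma parameters derived from this oral dosing, with the iv dose at 0.5 mg/kg in the same vehicle.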

[2] = molecular target: Sodium channel protein type 8 subunit alpha (Homo sapiens, UniProt Q9UQD0); assay: Inhibition of 20% inactivated human Nav1.6 expressed in HEK293 cells assessed as inhibition of peak inward current by whole cell patch clamp method; type: cell-based
[3] = molecular target: T1, Sodium channel protein type 9 subunit alpha (Homo sapiens, UniProt Q15858); assay: Inhibition of human Nav1.7 expressed in HEK293 cells assessed as inhibition of sodium current at holding potential of -60 mV measured for 3 to 5 mins by whole cell voltage clamp method; type: cell-based
T1 sequence (Q15858 whole entry): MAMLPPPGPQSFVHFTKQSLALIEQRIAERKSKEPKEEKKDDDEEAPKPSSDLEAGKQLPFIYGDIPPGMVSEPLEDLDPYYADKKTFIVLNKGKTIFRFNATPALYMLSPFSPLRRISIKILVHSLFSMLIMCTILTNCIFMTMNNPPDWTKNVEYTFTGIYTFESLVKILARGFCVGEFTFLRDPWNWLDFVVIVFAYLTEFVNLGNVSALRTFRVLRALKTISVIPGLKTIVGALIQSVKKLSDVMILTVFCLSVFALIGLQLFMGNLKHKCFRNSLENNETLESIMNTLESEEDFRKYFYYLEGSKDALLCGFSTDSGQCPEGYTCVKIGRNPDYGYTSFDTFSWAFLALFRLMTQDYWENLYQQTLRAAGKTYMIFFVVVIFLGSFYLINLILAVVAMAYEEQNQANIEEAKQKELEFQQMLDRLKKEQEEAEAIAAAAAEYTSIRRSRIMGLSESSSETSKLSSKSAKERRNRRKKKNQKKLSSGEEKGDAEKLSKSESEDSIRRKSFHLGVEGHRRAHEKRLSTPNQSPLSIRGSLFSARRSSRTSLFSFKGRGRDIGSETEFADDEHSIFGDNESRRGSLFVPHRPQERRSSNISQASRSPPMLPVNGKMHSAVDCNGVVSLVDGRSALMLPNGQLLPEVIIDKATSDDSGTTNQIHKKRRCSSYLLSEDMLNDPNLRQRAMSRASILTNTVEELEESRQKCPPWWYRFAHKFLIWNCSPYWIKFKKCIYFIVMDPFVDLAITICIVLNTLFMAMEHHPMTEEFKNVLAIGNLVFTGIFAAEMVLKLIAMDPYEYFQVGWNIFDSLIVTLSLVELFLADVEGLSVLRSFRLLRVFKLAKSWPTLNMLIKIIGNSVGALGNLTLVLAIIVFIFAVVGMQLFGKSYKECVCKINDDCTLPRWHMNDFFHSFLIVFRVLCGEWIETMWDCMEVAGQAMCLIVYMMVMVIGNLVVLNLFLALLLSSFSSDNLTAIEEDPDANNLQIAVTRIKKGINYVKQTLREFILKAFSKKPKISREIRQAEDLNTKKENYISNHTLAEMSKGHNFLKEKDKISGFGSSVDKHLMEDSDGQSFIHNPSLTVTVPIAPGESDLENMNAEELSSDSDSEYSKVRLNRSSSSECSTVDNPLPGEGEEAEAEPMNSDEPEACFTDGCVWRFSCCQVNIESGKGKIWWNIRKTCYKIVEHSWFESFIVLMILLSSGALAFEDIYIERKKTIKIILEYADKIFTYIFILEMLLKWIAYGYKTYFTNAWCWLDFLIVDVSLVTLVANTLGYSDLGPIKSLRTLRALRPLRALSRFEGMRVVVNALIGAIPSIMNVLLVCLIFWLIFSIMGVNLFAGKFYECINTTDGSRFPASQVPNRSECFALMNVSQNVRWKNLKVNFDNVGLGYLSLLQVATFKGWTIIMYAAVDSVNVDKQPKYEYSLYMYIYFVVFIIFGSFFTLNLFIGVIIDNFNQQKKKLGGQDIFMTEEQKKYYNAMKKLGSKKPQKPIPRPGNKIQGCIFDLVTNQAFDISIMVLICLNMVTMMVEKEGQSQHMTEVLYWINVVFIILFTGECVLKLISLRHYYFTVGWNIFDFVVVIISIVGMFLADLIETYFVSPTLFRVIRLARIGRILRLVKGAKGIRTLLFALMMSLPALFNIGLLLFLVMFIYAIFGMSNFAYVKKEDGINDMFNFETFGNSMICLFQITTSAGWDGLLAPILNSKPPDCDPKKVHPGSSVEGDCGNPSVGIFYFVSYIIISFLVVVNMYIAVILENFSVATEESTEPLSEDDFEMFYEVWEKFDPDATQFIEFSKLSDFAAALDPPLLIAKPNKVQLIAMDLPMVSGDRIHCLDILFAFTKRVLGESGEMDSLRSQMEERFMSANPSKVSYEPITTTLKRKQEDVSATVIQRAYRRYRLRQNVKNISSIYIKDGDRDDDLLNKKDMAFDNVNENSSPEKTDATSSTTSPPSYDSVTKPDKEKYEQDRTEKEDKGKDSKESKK

[4] = Clearance in dog at 0.5 mg/kg, iv by LC-MS/MS analysis; type: ADME, organism-based, Canis lupus familiaris; conditions: in vivo
[5] = Dissociation constant, pKa of the compound at pH 1.7 to 11.2 by capillary electrophoresis method; type: physicochemical
Method in brief: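 pKa values calculated from capillary electrophoresis data collected over pH 1.7 to 11.2.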

[6] = molecular target: T1, Sodium channel protein type 9 subunit alpha; assay: Inhibition of human Nav1.7 in closed state expressed in HEK293 cells assessed as inhibition of sodium current at holding potential of -140 mV measured for 3 to 5 mins by whole cell voltage clamp method; type: cell-based
Method in brief: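 Closed-state (fully non-inactivated) protocol: inhibition was measured with cells held at −140 mV, for comparison with protocols using inactivating depolarizations.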

[7] = Drug excretion in bile duct cannulated Sprague-Dawley rat feces assessed as parent compound at 1 mg/kg, iv administered through catheter measured up to 24 hrs by LC-MS/MS analysis; type: ADME, organism-based; conditions: faeces, read-out: Drug excretion
[8] = Oral bioavailability in rat at 10 mg/kg by LC-MS/MS analysis; type: ADME, organism-based; conditions: in vivo
Method in brief: (§1)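 Rats dosed orally at 10 mg/kg as a solution in 30% HPBCD/70% water, brought to pH 10 with KOH.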

[9] = Volume of distribution at steady state in dog at 0.5 mg/kg, iv by LC-MS/MS analysis; type: ADME, organism-based, Canis lupus familiaris; conditions: in vivo
Method in brief: (§2)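 Dogs dosed intravenously at 0.5 mg/kg in 30% HPBCD/70% water, brought to pH 10 with KOH.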

[10] = Unbound clearance in rat at 0.5 mg/kg, iv by LC-MS/MS analysis; type: ADME, organism-based; conditions: in vivo
Method in brief: (§3)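 Male rats, n = 2 per group, dosed intravenously at 0.5 mg/kg as a solution in 100% DMSO. Unbound clearance is derived from total clearance.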

[11] = Fraction unbound in rat plasma at 5 uM measured after 45 mins by LC-MS/MS analysis; type: ADME, cell-free
[12] = molecular target: T1, Sodium channel protein type 9 subunit alpha; assay: Inhibition of human Nav1.7 expressed in HEK293 cells assessed as inhibition of sodium current at holding potential of -125 mV measured for 3 to 5 mins by whole cell voltage clamp method; type: cell-based
[13] = molecular target: Sodium channel protein type 3 subunit alpha (Homo sapiens, UniProt Q9NY46); assay: Inhibition of 20% inactivated human Nav1.3 expressed in CHO cells assessed as inhibition of peak inward current by whole cell patch clamp method; type: cell-based
[14] = Clearance in rat at 0.5 mg/kg, iv by LC-MS/MS analysis; type: ADME, organism-based; conditions: in vivo; method in brief: as §3
[15] = Cmax in rat at 10 mg/kg, po by LC-MS/MS analysis; type: ADME, organism-based; set-up: dose 10 mg/kg, route oral; conditions: in vivo; method in brief: as §1
[16] = molecular target: T2, Sodium channel protein type 9 subunit alpha (Mus musculus, UniProt Q62205); assay: Inhibition of 20% inactivated mouse Nav1.7 expressed in HEK293 cells assessed as inhibition of sodium current measured for 3 to 5 mins by whole cell voltage clamp method; type: cell-based
T2 sequence (Q62205 whole entry): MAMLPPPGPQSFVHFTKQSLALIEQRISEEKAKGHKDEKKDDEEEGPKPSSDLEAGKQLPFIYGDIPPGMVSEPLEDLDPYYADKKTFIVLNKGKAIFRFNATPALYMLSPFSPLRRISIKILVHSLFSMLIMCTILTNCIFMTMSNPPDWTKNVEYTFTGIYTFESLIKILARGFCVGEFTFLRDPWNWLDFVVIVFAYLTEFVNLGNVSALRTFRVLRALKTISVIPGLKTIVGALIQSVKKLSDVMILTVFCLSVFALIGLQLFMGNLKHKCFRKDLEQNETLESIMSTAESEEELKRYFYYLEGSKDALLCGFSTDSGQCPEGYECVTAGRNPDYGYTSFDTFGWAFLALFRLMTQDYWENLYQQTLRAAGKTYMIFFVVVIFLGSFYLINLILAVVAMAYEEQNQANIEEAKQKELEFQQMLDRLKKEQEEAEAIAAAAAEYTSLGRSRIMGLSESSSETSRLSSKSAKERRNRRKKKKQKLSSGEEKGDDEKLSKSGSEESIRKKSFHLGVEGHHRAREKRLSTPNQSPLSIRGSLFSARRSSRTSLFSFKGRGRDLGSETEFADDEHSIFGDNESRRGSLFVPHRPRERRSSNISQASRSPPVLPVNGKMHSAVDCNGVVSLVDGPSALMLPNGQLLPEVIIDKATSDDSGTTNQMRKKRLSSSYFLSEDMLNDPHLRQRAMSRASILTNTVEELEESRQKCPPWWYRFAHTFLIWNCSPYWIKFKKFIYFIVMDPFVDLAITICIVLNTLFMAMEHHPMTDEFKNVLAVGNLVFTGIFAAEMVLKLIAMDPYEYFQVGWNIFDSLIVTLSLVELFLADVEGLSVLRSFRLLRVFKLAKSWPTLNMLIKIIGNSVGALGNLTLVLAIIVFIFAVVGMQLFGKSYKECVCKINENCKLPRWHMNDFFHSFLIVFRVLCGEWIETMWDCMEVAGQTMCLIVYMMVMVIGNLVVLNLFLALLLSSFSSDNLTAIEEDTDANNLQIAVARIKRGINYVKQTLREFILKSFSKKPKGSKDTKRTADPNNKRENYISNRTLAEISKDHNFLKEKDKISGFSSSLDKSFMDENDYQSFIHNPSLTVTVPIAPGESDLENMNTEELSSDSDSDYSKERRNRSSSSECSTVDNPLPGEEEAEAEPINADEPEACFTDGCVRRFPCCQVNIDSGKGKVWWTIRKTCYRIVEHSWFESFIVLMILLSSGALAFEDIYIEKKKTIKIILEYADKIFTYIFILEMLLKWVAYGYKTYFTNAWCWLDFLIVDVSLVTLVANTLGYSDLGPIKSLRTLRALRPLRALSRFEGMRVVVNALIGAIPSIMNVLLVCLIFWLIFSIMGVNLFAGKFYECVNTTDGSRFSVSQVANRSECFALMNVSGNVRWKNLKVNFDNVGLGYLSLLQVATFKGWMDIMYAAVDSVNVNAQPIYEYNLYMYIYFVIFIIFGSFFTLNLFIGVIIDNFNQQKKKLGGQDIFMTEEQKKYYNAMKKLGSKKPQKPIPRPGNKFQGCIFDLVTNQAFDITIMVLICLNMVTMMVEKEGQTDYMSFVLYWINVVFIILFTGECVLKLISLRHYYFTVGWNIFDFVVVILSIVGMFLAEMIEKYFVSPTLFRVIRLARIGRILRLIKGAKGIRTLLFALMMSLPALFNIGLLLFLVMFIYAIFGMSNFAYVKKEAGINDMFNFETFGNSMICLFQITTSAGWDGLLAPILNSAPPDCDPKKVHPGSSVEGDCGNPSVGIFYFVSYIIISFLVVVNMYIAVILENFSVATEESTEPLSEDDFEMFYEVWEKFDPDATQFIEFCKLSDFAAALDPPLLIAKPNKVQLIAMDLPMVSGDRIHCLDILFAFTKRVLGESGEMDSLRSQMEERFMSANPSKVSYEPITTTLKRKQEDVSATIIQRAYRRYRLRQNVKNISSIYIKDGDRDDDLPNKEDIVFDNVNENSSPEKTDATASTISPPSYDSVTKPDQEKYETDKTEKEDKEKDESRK
Method in brief: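 Mouse NaV1.7 was stably transfected into HEK293 cells. Block was measured with cells depolarized to a voltage that gave 20% channel inactivation.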

[17] = molecular target: Sodium channel protein type 9 subunit alpha (Rattus norvegicus, UniProt O08562); assay: Inhibition of 20% inactivated rat Nav1.7 expressed in HEK293T cells assessed as inhibition of sodium current measured for 3 to 5 mins by whole cell voltage clamp method; type: cell-based, HEK-293T
[18] = Unbound plasma concentration in histamine induced C57BL/6 mouse model of scratching at 5 mg/kg, po pretreated for 120 mins followed by histamine-challenge measured after 30 mins; type: ADME, organism-based; conditions: in vivo, 0.5 h
Method in brief: (§4)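 Male C57BL/6 mice dosed orally 120 min before intradermal histamine. Scratching bouts counted over 30 min and compared with vehicle by one-way ANOVA with Dunnett's test. Total and unbound plasma levels taken 30 min after histamine.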

[19] = Selectivity index, ratio of IC50 for human Nav1.5 expressed in HEK293 cells to IC50 for human Nav 1.7 expressed in HEK293 cells
[20] = molecular target: Sodium channel protein type 4 subunit alpha (Homo sapiens, UniProt P35499); assay: Inhibition of 20% inactivated human Nav1.4 expressed in HEK293 cells assessed as inhibition of peak inward current by whole cell patch clamp method; type: cell-based
[21] = Drug excretion in bile duct cannulated Sprague-Dawley rat urine assessed as parent compound at 1 mg/kg, iv administered through catheter measured up to 24 hrs by LC-MS/MS analysis; type: ADME, organism-based; conditions: read-out: Drug excretion
[22] = Ratio of drug level in brain to plasma in C57BL/6 mouse; type: ADME; conditions: read-out: BPR
[23] = system: Mus musculus; assay: Toxicity in C57BL/6 mouse assessed as reduction in locomotor activity at 5 to 60 mg/kg, po measured after 4 hrs by open field movement assay; type: organism-based; conditions: in vivo
[24] = molecular target: Sodium channel protein type 10 subunit alpha (Homo sapiens, UniProt Q9Y5Y9); assay: Inhibition of 20% inactivated human Nav1.8 expressed in CHO cells assessed as inhibition of TTX-resistant current by whole cell patch clamp method; type: cell-based
[25] = molecular target: T2, Sodium channel protein type 9 subunit alpha; assay: Inhibition of 20% inactivated Nav1.7 in C57BL/6 mouse DRG neurons assessed as inhibition of sodium currents in presence of TTX by whole cell patch clamp assay
Method in brief: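 Electrophysiology of TTX-sensitive sodium channels recorded from the cell bodies of sensory neurons freshly dissociated from mouse dorsal root ganglia.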

[26] = Total plasma concentration in histamine induced C57BL/6 mouse model of scratching at 5 mg/kg, po pretreated for 120 mins followed by histamine-challenge measured after 30 mins; type: ADME, organism-based; method in brief: as §4
[27] = molecular target: Voltage-gated inwardly rectifying potassium channel KCNH2 (Homo sapiens, UniProt Q12809); assay: Displacement of [3H]dofetilide from human ERG expressed in HEK293 cell membranes measured after 90 mins by TopCount scintillation counting method
Sequence of Voltage-gated inwardly rectifying potassium channel KCNH2 (Q12809 whole entry): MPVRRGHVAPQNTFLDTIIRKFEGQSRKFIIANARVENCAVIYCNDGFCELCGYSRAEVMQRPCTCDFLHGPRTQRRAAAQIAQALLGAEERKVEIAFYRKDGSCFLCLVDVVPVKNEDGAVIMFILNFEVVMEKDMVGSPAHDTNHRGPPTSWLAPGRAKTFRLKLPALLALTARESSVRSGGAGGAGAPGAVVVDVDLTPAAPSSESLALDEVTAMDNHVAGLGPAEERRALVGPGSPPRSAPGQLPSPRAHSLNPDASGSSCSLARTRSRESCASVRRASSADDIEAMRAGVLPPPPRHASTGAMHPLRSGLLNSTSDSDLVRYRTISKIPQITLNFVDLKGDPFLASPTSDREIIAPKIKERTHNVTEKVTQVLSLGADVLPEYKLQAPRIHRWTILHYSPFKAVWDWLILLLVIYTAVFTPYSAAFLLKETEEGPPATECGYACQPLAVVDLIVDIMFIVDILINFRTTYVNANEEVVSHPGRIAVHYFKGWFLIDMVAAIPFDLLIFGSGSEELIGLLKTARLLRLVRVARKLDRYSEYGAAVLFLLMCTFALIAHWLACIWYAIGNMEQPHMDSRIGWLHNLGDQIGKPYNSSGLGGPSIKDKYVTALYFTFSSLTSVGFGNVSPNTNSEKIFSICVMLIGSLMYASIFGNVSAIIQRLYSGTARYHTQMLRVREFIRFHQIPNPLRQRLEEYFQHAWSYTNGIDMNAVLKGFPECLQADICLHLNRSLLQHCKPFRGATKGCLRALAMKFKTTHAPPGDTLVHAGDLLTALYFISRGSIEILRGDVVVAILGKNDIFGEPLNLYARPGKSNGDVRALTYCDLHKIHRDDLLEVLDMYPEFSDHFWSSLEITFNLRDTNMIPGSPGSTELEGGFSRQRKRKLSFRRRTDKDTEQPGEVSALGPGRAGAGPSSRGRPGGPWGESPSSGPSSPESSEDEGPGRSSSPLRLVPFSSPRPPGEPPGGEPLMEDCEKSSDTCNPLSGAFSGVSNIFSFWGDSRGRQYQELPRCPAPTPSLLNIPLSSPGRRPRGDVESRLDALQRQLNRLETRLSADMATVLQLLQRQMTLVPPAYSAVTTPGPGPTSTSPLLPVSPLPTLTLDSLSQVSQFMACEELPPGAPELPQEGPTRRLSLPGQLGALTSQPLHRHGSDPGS

[28] = molecular target: Sodium channel protein type 1 subunit alpha (Homo sapiens, UniProt P35498); assay: Inhibition of 20% inactivated human Nav1.1 expressed in HEK293 cells assessed as inhibition of peak inward current by whole cell patch clamp method; type: cell-based
[29] = molecular target: T1, Sodium channel protein type 9 subunit alpha; assay: Inhibition of 20% inactivated human Nav1.7 expressed in HEK293 cells assessed as inhibition of peak inward current by whole cell patch clamp method; type: cell-based
Method in brief: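 Electrophysiological block was measured with cells depolarized to a voltage that gave 20% channel inactivation, as opposed to a fully non-inactivated (closed) holding condition.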

[30] = Half life in dog at 0.5 mg/kg, iv by LC-MS/MS analysis; type: ADME, organism-based, Canis lupus familiaris; conditions: in vivo; method in brief: as §2
[31] = Unbound plasma concentration in histamine induced C57BL/6 mouse model of scratching at 60 mg/kg, po pretreated for 120 mins followed by histamine-challenge measured after 30 mins; type: ADME, organism-based; conditions: in vivo, 0.5 h; method in brief: as §4

COc1cc(C(F)(F)F)ccc1-c1ncnc2cc(S(=O)(=O)Nc3nccs3)ccc12
bioavailability [1]: 53%
IC50 [2]: 3.7 µM
IC50 [3]: 0.009 µM
clearance [4]: 0.217 mL/min/kg
pKa [5]: 6.5
IC50 [6]: 7.2 µM
dose excreted at 24 h [7]: 0.6%
bioavailability [8]: 100%
Vd [9]: 0.31 L/kg
CL free [10]: 567 mL/min/kg
fraction unbound at 0.75 h, 5 µM [11]: 0.016
IC50 [12]: 0.16 µM
IC50 [13]: 21 µM
clearance [14]: 9 mL/min/kg
Cmax [15]: 3.4 µM
IC50 [16]: 0.18 µM
IC50 [17]: 3.5 µM
Cp(f) [18]: 0.11 µM
Ratio IC50 [19]: >100
IC50 [20]: 17 µM
dose excreted at 24 h [21]: 0.02%
Kp [22]: 0.008
Activity [23]: Non-Toxic
IC50 [24]: > 30 µM
IC50 [25]: 0.13 µM
concentration at 0.5 h [26]: 3.1 µM
Ki [27]: > 30 µM
IC50 [28]: 7.3 µM
IC50 [29]: 0.14 µM
half-life [30]: 18 h
Cp(f) [31]: 5.1 µM

— ChEMBL document CHEMBL3864175, “Sulfonamides as Selective NaV1.7 Inhibitors: Optimizing Potency and Pharmacokinetics to Enable in Vivo Target Engagement” (ACS Med Chem Lett, 2016)
